Each structure is given as a SMILES string.

The target in assay [1] is Leukocyte tyrosine kinase receptor (Homo sapiens) (UniProt P29376). Kind of assay: Inhibition of human recombinant LTK at 40 nM related to control ULK1.
Assay [2] has as its target T1, Serine/threonine-protein kinase Nek1 (Homo sapiens) (UniProt Q96PY6).
T1 sequence (whole entry): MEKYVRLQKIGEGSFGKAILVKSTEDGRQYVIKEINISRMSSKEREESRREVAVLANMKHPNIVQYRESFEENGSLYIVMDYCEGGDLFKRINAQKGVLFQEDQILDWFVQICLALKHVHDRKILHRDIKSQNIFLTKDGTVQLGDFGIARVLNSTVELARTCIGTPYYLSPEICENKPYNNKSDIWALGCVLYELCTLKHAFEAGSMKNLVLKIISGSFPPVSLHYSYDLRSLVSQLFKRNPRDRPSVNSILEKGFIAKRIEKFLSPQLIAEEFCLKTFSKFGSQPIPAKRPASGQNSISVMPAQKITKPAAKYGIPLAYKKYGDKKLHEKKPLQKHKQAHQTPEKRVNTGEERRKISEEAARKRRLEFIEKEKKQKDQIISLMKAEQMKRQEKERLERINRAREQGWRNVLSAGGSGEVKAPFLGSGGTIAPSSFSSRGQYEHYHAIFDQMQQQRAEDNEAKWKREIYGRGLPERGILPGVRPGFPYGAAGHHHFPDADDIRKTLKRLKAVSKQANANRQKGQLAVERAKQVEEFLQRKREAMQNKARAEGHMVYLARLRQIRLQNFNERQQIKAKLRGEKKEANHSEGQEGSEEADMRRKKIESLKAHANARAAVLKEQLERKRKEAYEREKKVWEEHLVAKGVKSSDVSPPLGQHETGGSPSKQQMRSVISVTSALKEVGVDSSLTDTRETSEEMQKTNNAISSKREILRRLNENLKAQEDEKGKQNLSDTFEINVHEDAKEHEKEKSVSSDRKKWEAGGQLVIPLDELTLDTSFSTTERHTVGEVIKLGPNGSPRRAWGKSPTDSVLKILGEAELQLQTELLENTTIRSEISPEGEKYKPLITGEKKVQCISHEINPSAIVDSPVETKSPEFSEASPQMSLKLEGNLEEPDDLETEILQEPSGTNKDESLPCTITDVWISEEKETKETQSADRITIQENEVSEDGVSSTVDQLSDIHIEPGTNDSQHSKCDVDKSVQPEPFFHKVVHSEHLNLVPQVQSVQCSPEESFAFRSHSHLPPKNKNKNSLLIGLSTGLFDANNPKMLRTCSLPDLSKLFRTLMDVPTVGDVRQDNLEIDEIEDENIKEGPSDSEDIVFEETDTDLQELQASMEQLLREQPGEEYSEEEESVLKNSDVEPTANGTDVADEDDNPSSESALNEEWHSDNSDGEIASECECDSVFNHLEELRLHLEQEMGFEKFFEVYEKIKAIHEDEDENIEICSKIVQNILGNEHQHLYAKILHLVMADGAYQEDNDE
Kind of assay: Inhibition of human recombinant NEK1 at 40 nM in presence of ATP by radiometric assay relative to control.

In assay [3] the target is Tyrosine-protein kinase ABL2 (Homo sapiens) (UniProt P42684). Put plainly: Inhibition of human recombinant ABL2 at 40 nM in presence of ATP by radiometric assay relative to control. Put shortly: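 Panel of 327 recombinant human kinases in radiometric activity assays, each screened in duplicate at a single inhibitor concentration; percent activity remaining relative to vehicle control, percent inhibition taken as 100 minus activity remaining.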

For assay [4], the target named is Tyrosine-protein kinase SYK (Homo sapiens) (UniProt P43405). Put plainly: Inhibition of human recombinant SYK at 40 nM in presence of ATP by radiometric assay relative to control.
For assay [5], the target named is BDNF/NT-3 growth factors receptor (Homo sapiens) (UniProt Q16620). Kind of assay: Inhibition of human recombinant TRKB at 40 nM in presence of ATP by radiometric assay relative to control.
BDNF/NT-3 growth factors receptor (Homo sapiens), sequence (Q16620 32-822 limits assumed): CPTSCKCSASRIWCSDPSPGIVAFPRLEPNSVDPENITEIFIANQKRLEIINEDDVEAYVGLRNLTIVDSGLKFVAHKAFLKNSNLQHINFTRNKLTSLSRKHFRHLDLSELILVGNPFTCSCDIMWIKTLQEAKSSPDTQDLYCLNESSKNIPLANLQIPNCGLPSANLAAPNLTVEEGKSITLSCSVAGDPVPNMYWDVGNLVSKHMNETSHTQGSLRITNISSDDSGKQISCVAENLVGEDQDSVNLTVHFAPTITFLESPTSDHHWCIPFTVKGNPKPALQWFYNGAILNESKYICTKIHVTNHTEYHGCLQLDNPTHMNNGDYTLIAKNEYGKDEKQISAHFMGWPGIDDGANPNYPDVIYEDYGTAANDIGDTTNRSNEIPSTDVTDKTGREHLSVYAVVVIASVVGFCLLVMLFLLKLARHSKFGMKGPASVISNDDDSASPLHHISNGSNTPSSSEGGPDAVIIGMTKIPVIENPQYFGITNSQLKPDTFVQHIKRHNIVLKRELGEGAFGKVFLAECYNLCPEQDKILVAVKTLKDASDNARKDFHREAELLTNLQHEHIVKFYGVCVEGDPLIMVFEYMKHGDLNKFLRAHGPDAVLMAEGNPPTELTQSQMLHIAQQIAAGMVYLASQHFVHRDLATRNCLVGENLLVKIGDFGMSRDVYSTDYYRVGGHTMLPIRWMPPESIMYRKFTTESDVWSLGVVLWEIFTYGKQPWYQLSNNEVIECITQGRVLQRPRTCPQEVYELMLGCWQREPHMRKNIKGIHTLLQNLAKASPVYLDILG
The target of assay [6] is Serine/threonine-protein kinase N1 (Homo sapiens) (UniProt Q16512). Kind of assay: Inhibition of human recombinant PKN1 at 500 nM in presence of ATP by radiometric assay relative to control.
Assay [7] deals with Insulin receptor (Homo sapiens) (UniProt P06213). Kind of assay: Inhibition of human recombinant INSR at 500 nM related to control ULK1.
Assay [8] has as its target Receptor tyrosine-protein kinase erbB-4 (Homo sapiens) (UniProt Q15303). Put plainly: Inhibition of human recombinant ErbB4 at 500 nM related to control ULK1.
The target in assay [9] is Cell division cycle 7-related protein kinase (Homo sapiens) (UniProt O00311). Put plainly: Inhibition of human recombinant CDC7 at 500 nM related to control ULK1.
Cell division cycle 7-related protein kinase (Homo sapiens), sequence (O00311 whole entry, looked up): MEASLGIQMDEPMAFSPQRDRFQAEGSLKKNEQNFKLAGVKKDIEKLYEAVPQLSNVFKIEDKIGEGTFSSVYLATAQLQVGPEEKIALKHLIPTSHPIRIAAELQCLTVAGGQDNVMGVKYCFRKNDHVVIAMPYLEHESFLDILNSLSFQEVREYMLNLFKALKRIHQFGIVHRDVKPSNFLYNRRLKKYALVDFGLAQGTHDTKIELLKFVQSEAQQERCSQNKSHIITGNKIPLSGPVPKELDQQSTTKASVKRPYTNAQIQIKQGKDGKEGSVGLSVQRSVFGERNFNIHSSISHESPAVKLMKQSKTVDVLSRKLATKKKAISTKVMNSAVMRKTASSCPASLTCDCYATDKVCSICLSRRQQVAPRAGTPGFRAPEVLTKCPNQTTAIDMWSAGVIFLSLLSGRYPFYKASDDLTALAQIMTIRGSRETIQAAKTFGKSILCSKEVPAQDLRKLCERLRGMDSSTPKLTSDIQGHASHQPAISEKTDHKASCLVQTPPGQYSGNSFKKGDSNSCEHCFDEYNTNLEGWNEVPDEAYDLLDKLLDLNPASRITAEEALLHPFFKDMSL
In assay [10] the target is Serine/threonine-protein kinase SIK1 (Homo sapiens) (UniProt P57059). Kind of assay: Inhibition of human recombinant SIK at 15 nM related to control ULK1.
Serine/threonine-protein kinase SIK1 (Homo sapiens), sequence (P57059 whole entry): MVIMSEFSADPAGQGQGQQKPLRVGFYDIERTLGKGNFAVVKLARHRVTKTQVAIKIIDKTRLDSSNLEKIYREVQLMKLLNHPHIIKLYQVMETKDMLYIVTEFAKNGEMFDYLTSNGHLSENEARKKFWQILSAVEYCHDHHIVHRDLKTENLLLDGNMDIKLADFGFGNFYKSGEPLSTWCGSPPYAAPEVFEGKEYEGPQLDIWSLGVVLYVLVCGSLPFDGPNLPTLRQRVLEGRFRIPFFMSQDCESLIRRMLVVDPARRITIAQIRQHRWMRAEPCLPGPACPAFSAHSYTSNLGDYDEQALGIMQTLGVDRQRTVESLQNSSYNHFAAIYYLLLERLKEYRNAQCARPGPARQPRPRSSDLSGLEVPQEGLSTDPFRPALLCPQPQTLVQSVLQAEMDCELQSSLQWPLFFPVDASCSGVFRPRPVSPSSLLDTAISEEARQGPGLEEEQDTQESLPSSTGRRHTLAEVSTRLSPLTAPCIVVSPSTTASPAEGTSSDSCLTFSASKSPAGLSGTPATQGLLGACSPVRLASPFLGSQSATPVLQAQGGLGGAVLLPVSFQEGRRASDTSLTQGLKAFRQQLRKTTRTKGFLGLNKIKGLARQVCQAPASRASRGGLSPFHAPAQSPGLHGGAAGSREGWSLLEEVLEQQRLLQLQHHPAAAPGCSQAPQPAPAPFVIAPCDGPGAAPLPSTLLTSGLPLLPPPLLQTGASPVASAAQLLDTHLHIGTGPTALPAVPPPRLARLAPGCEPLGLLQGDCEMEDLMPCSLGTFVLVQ
Assay [11] addresses G protein-coupled receptor kinase 5 (Homo sapiens) (UniProt P34947). Put plainly: Inhibition of human recombinant GPRK5 at 15 nM related to control ULK1.
For assay [12], the target named is Serine/threonine-protein kinase 25 (Homo sapiens) (UniProt O00506). Kind of assay: Inhibition of human recombinant YSK1 at 15 nM related to control ULK1.
Assay [13] has as its target Mast/stem cell growth factor receptor Kit (Homo sapiens) (UniProt P10721). Put plainly: Inhibition of human recombinant KIT at 15 nM in presence of ATP by radiometric assay relative to control.
Assay [14] addresses T2, Tribbles homolog 2 (Homo sapiens) (UniProt Q92519).
T2 sequence (whole entry): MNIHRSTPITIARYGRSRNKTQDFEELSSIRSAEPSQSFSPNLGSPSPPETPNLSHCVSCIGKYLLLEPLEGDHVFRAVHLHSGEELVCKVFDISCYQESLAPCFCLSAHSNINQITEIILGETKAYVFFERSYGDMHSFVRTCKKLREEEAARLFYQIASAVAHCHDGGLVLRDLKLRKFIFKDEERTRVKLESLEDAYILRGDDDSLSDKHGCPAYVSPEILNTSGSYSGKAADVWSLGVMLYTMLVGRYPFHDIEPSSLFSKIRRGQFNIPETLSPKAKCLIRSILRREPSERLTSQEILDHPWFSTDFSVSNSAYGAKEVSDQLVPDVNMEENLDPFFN
Put plainly: Inhibition of human recombinant Trb2 at 15 nM in presence of ATP by radiometric assay relative to control.

Assay [15] addresses Tyrosine-protein kinase JAK2 (Homo sapiens) (UniProt O60674). Put plainly: Inhibition of human recombinant JAK2 at 15 nM related to control ULK1.

Receptor tyrosine-protein kinase erbB-4 (Homo sapiens), sequence (Q15303 whole entry): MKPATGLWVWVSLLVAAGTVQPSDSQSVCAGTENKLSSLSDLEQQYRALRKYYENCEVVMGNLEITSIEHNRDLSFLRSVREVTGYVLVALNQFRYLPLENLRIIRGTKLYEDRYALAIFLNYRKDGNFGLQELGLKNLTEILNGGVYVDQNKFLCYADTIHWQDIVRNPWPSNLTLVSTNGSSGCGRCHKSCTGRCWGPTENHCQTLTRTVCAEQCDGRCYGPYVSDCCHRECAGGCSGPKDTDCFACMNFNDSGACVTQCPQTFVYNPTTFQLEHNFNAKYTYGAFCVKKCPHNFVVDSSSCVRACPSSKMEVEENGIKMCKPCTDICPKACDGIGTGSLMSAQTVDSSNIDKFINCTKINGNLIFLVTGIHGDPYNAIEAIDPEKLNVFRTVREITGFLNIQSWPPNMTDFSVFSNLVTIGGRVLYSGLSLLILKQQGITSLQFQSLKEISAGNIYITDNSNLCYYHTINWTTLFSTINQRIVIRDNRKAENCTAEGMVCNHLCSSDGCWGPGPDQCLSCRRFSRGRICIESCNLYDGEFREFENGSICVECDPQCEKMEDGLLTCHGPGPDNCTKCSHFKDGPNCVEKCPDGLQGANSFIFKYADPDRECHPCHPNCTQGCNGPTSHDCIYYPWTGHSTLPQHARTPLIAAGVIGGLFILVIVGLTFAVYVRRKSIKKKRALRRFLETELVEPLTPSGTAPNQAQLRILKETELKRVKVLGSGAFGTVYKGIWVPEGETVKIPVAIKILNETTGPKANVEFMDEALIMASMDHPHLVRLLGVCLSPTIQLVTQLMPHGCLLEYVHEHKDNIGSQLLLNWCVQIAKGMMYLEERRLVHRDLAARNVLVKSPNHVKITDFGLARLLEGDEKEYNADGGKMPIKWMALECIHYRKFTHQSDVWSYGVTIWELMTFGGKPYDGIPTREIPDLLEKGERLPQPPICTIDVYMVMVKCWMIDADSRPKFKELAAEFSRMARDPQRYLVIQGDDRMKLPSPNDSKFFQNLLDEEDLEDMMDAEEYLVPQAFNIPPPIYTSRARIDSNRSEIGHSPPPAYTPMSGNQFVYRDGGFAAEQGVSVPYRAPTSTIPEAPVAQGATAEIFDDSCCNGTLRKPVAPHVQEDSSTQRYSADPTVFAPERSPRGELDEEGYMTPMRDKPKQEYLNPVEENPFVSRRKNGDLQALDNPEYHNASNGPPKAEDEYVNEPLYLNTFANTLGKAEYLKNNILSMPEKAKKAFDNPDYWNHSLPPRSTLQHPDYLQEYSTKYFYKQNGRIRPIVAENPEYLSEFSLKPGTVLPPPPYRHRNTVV
G protein-coupled receptor kinase 5 (Homo sapiens), sequence (P34947 whole entry, looked up): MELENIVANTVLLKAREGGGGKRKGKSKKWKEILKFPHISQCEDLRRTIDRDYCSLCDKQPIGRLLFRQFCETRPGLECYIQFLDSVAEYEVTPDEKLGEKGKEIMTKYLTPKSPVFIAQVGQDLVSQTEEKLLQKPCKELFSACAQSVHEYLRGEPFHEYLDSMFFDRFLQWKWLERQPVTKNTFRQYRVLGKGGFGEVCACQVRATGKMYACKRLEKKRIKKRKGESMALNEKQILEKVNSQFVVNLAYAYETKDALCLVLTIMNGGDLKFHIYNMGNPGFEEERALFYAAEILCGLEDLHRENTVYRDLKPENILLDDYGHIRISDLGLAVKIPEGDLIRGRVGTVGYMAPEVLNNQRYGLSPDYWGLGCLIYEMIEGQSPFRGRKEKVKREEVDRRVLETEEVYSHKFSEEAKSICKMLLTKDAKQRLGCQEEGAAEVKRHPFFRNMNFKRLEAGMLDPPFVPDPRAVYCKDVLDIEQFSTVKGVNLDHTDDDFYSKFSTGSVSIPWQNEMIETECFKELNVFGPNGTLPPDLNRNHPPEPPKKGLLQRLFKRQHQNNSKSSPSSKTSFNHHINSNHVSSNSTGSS
Leukocyte tyrosine kinase receptor (Homo sapiens), sequence (P29376 whole entry): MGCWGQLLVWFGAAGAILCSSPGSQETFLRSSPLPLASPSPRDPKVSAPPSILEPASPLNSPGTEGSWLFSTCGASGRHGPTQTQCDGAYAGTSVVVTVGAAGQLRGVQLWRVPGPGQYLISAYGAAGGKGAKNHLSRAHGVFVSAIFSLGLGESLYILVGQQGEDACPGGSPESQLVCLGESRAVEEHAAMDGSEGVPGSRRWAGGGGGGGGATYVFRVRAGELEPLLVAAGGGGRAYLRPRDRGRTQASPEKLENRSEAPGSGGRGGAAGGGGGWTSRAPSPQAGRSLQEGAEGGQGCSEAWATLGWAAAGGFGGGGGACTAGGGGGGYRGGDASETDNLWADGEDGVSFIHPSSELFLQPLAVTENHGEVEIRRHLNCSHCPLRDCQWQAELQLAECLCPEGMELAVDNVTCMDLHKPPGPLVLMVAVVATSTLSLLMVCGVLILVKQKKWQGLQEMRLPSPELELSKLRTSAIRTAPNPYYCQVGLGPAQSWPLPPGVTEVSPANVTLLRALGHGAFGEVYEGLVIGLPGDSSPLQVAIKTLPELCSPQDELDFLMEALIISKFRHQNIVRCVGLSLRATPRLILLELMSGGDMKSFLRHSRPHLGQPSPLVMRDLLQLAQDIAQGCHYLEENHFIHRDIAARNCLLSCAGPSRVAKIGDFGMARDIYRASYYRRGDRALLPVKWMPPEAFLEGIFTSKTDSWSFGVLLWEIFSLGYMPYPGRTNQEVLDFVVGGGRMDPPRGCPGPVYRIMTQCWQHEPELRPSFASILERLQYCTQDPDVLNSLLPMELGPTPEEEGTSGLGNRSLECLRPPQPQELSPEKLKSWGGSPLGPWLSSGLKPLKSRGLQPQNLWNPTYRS

Consider `O=C(N[C@@H](C1CC1)C(F)(F)F)c1cc(-c2cnn3cc(-c4ccc(F)cc4)cnc23)cs1`, for which the fold change (FC) in [1] is 0. Moreover, the inhibition in [2] came out at 0%; in assay [3] it was 7%; in [4], 0%; in assay [5], 19%.
In the case of `CNC(=O)c1ccccc1Oc1nc(Nc2cc(OC)c(OC)c(OC)c2)ncc1Br`, the inhibition in assay [6] is 0%. Besides, the fold change (FC) in [7], in assay [8] and in assay [9] was 0 in each case.
For `CC(C)[C@H](NC(=O)c1cc(-c2cnn3cc(-c4ccc(OCCN5CCCCC5)cc4)cnc23)cs1)C(F)(F)F`, the fold change (FC) came to 0.84 in assay [10], 0 in [11], 0 in [12] and 0.07 in assay [15]. Also, the inhibition in assay [13] amounted to 0%; in assay [14], 36%.

One may read the inhibition as the percentage by which the read-out fell short of the control.

These data come from ChEMBL document CHEMBL5653631, “A Potent and Selective ULK1 Inhibitor Suppresses Autophagy and Sensitizes Cancer Cells to Nutrient Stress” (iScience, 2018).
